pIC50, pKd: −log10 of the molar value. Active and inactive are the calls of the source. No cut-off for these calls is given here.
Key:
Mus musculus [1] = test: Invivo antitumor activity in transgenic mouse harboring EGFR L858R/T790M mutant assessed as reduction in small residual nodules in tumor at 25 mg/kg administered via gavage for 2 weeks by H&E staining based analysis; assay type: functional, organism-based
Summary of the method: (§1)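 EGFR-TL (L858R/T790M) or exon19 deletion-T790M (TD) inducible bitransgenic mice dosed by oral gavage daily at 25 mg/kg; vehicle 10% 1-methyl-2-pyrrolidinone:90% PEG-300. Tumors followed by MRI; lung histology by standard protocols.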

Mus musculus [2] = test: Invivo antitumor activity in transgenic mouse harboring EGFR L858R/T790M mutant assessed as decrease in cellularity at 25 mg/kg administered via gavage for 2 weeks by H&E staining based analysis; assay type: functional, organism-based; summary of the method: as §1
Mus musculus [3] = test: In vivo inhibition of ERK1/2 phosphorylation in transgenic mouse harboring EGFR L858R/T790M mutant at 2.5 to 25 mg/kg administered as two doses separated by 16 hours by immunoblot analysis; assay type: functional, organism-based; settings: dose 2.5-25 mg/kg
Summary of the method: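 Transgenic mice gavaged with compound in 10% 1-methyl-2-pyrrolidinone:90% PEG-300 vehicle; phosphorylation assessed in tissue by immunoblotting per standard protocols.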

Mus musculus [4] = test: Invivo antitumor activity in transgenic mouse harboring EGFR del19/T790M mutant assessed as remodelling/scarring at 25 mg/kg administered via gavage for 2 weeks by H&E staining based analysis; assay type: functional, organism-based; summary of the method: as §1
cells = assay type: functional, cell-based; settings: Homo sapiens, NCI-H1819, 72 h
eIF-2-alpha kinase GCN2 = eIF-2-alpha kinase GCN2 (Homo sapiens, UniProt Q9P2K8); test: Binding affinity to GCN2 (unknown origin) assessed as dissociation constant
Sequence of eIF-2-alpha kinase GCN2 (Q9P2K8 whole entry): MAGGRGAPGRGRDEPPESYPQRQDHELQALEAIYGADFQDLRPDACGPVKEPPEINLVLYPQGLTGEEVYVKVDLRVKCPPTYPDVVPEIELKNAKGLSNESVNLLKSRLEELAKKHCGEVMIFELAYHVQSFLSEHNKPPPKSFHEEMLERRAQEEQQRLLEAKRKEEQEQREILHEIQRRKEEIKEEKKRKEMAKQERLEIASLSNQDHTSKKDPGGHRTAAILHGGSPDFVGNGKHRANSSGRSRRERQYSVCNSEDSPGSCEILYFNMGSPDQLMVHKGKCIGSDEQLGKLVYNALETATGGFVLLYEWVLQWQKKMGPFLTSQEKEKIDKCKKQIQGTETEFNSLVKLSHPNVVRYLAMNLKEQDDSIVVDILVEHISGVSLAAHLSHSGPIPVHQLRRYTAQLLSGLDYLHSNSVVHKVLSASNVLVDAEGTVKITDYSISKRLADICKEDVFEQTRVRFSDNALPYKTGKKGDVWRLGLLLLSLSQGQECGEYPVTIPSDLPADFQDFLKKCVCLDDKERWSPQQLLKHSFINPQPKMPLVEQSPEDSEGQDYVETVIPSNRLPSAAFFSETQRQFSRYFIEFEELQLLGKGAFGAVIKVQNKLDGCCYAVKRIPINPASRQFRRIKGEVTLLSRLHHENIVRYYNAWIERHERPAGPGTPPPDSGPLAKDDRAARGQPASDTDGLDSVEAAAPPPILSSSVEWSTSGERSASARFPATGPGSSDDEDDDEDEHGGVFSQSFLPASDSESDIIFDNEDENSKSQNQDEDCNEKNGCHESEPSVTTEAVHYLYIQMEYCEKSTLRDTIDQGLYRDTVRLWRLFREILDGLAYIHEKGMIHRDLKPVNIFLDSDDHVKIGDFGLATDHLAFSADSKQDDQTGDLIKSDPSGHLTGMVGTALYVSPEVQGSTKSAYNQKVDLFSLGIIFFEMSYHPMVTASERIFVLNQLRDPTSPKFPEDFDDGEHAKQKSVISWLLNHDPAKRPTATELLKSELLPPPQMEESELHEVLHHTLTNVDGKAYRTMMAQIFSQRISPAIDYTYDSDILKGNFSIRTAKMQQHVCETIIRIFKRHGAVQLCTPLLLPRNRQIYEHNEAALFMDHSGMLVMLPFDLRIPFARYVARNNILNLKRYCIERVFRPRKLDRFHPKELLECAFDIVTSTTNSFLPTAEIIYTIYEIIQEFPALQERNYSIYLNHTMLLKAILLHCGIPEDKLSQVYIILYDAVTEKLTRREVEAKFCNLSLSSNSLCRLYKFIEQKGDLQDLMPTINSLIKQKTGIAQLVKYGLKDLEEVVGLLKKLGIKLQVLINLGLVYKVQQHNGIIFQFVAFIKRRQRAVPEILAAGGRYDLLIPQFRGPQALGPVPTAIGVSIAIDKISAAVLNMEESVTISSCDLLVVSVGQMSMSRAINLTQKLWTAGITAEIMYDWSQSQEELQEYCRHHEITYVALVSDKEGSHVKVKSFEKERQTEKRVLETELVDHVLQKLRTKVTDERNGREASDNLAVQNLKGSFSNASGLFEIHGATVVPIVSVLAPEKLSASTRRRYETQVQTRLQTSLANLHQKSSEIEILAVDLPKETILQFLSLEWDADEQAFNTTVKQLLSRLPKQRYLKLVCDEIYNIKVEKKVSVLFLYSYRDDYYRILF

[5] = Drug concentration in mouse plasma at 10 mg/kg, po administered as single dose and measured after 0.25 hrs; assay type: ADME, organism-based
[6] = target: Cyclin-G-associated kinase (Homo sapiens, UniProt O14976); test: Binding affinity to GAK (unknown origin) assessed as dissociation constant
Sequence of Cyclin-G-associated kinase (O14976 whole entry): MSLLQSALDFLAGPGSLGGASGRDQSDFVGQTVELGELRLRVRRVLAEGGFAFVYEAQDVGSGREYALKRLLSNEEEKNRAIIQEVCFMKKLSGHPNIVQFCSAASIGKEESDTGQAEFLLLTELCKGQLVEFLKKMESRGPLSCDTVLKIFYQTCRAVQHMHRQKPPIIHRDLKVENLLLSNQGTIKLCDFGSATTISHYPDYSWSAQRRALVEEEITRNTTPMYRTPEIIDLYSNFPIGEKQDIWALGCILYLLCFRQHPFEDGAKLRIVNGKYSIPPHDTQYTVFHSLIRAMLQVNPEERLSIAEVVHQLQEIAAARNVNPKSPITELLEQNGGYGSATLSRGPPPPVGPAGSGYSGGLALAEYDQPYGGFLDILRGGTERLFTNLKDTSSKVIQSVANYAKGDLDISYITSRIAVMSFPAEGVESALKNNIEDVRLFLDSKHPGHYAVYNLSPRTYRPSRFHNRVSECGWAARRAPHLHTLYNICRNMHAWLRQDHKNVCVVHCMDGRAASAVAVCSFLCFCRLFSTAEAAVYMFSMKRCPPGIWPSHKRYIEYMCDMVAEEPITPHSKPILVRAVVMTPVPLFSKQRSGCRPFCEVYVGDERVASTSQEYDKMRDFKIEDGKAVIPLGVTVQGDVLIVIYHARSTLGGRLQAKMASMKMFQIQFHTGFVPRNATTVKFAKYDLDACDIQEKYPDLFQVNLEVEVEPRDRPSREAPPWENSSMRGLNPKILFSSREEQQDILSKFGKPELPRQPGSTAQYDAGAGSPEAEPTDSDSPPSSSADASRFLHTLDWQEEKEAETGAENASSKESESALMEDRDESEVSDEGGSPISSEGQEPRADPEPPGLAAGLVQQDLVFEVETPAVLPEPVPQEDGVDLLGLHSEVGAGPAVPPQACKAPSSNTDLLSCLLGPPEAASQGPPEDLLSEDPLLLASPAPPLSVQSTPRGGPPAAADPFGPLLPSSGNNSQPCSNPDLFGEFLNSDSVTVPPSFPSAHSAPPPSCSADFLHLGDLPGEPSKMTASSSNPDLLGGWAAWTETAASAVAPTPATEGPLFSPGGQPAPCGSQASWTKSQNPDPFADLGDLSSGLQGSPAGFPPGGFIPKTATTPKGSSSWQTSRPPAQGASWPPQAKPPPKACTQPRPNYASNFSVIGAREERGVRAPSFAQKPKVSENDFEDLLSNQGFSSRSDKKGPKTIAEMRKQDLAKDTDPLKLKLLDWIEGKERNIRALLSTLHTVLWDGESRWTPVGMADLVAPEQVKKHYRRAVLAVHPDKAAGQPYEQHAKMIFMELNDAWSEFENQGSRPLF

PC-9 [7] = test: Prevention of EGFR T790M mutant development in human PC-9 cells harboring delE746_A750 mutant assessed as reduction in resistant cells with T790M mutant at 1 uM; assay type: functional, cell-based
[8] = target: Mitogen-activated protein kinase; ERK1/ERK2 (Homo sapiens) (UniProt P27361+P28482); test: Inhibition of ERK1/2 phosphorylation in human PC9 Gefitinib-resistant (GR) cells at 0.01 to 1 uM incubated for 16 hrs by immunoblot analysis; assay type: cell-based; settings: PC9 Gefitinib-resistant (GR) cell, dose 0.01-1 µM
Sequence of Mitogen-activated protein kinase; ERK1/ERK2 (Homo sapiens) (P27361 whole entry, looked up): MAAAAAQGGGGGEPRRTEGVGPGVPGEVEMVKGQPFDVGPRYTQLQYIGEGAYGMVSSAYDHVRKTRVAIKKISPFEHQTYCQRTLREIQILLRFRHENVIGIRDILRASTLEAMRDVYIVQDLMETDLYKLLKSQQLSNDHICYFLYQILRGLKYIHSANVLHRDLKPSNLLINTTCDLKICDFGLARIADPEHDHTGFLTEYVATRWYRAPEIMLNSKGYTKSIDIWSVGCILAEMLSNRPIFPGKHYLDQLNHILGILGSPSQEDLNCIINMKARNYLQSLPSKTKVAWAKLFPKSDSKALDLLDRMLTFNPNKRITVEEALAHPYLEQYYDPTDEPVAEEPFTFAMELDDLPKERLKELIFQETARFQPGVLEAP
Sequence of Mitogen-activated protein kinase; ERK1/ERK2 (Homo sapiens) (P28482 whole entry, looked up): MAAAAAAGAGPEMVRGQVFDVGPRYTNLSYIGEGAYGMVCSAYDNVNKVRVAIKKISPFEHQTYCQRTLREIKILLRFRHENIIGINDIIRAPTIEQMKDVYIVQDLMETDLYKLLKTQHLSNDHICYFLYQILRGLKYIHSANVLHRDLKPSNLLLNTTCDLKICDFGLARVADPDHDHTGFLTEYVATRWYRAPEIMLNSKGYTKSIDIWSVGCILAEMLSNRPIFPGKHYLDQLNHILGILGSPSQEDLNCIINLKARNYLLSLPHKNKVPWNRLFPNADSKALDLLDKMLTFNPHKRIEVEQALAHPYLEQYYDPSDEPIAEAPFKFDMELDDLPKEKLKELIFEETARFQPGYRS

PC-9 [9] = test: cells; assay type: functional, cell-based; settings: Homo sapiens, PC-9, 72 h
BaF3 [10] = test: cells; assay type: functional, cell-based; settings: Mus musculus, BaF3, 72 h
[11] = C0 in mouse at 1 mg/kg, iv administered as single dose; assay type: ADME, organism-based; settings: in vivo
[12] = Drug concentration in mouse plasma at 1 mg/kg, iv administered as single dose and measured after 0.25 hrs; assay type: ADME, organism-based
[13] = Volume of distribution at steady state in mouse at 1 mg/kg, iv administered as single dose; assay type: ADME, organism-based; settings: in vivo, read-out: Vdss
[14] = Drug concentration in mouse plasma at 1 mg/kg, iv administered as single dose and measured after 0.08 hrs; assay type: ADME, organism-based
[15] = Drug concentration in mouse plasma at 10 mg/kg, po administered as single dose and measured after 8 hrs; assay type: ADME, organism-based
[16] = Half-life in mouse at 10 mg/kg, po administered as single dose; assay type: ADME, organism-based; settings: in vivo
BaF3 [17] = test: cells; assay type: functional, cell-based; settings: Mus musculus, BaF3, 72 h; remark: listed apart in the source
[18] = target: ALK tyrosine kinase receptor (Homo sapiens, UniProt Q9UM73); test: Binding affinity of ALK (unknown origin) assessed as dissociation constant
[19] = Drug concentration in mouse plasma at 10 mg/kg, po administered as single dose and measured after 1 hrs; assay type: ADME, organism-based

For `C=CC(=O)Nc1cccc(Oc2nc(Nc3ccc(N4CCN(C)CC4)cc3OC)ncc2Cl)c1`, the Activity (Mus musculus [1]) was “Active”, the Activity (Mus musculus [2]) was “Active” and the inhibition (Mus musculus [3]) was “Active”. The Activity (Mus musculus [4]) was “Active”, the pIC50 (cells) was 6.03 and the pKd (eIF-2-alpha kinase GCN2) was 6.85. The concentration at 0.25 h [5] was 429 ng/mL, the pKd [6] was 7.04 and the Activity (PC-9 [7]) was “Active”. For the same molecule, the inhibition [8] was “Active”, the pIC50 (PC-9 [9]) was 7.44 and the pIC50 (BaF3 [10]) was 5.73. For the same molecule, the C0 [11] was 1480 ng/mL, the concentration at 0.25 h [12] was 627 ng/mL and the Vd [13] was 1.54 L/kg. For the same molecule, the concentration at 0.08 h [14] was 1130 ng/mL, the concentration at 8 h [15] was 59.2 ng/mL and the half-life [16] was 148 min. For the same molecule, the pIC50 (BaF3 [17]) was 6.21, the pKd [18] was 6.52 and the concentration at 1 h [19] was 340 ng/mL.

— ChEMBL document CHEMBL5705889, “Novel mutant-selective EGFR kinase inhibitors against EGFR T790M” (Nature, 2009)
